These results are taken from ChEMBL document CHEMBL2440065, “Identification of a novel benzoxazolone derivative as a selective, orally active 18 kDa translocator protein (TSPO) ligand” (J Med Chem, 2013).

Molecules are shown by their SMILES. Converted amounts (≈) assume the structure as drawn. The source made the active and inactive calls. The rule behind the calls is not given here.

The nature of series [1]: Solubility of the compound at pH 2.5 by HPLC analysis. It counts as physicochemical. The settings on record: buffer. In short, it runs like this: (§1)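 Compound (1 mg) shaken in 0.4 mL buffered solution at pH 7.4 or pH 2.5, then centrifuged; dissolved compound in the supernatant quantified by HPLC.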
Series [2] can be described thus: Solubility of the compound at pH 7.4 by HPLC analysis. Format: physicochemical. The settings on record: buffer. In short, it runs like this:
as §1

The species named for series [3] is Rattus norvegicus. Nature of the series: Displacement of [3H]flumazenil from Sprague-Dawley rat cerebral cortex CBR at 10 uM after 1 hr by liquid scintillation counting analysis. Format: tissue-based.
For another series, the target named is Translocator protein (Rattus norvegicus, UniProt P16257). As to the kind of experiment: Displacement of [3H]PK11195 from Sprague-Dawley rat kidney TSPO after 1 hr by liquid scintillation counting analysis.
Series [4] in a line: Metabolic stability in rat liver S9 fraction assessed as compound remaining at 1 uM after 30 mins in presence of NADPH. Format: ADME, subcellular. The settings on record: read-out: Stability.
For another series, the target named is CYP2C19 (Homo sapiens, UniProt P33261). Nature of the series: Inhibition of CYP2C19 (unknown origin) at 1 uM. Format: ADME.
The nature of series [5]: Displacement of [3H]batrachotoxin from rat brain sodium channel site 2. Format: tissue-based. On the technique in general: Loss of bound radioactivity is the signal in a displacement assay; it reports binding, not function.
A short description of series [6]: Solubility of the compound at pH 6.8. The settings on record: buffer. It counts as physicochemical. In outline: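 Solubility measured in pH 6.8 buffer containing bile acids; compound tested as free base and as HCl salt.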
Series [7] is filed under the species Rattus norvegicus. As to the kind of experiment: Displacement of [3H]batrachotoxin from rat brain sodium channel site 2 at 10 uM relative to control. It counts as tissue-based.
Series [8] relates to Rattus norvegicus. As to the kind of experiment: Anxiolytic-like activity in Sprague-Dawley rat vogel conflict model at 3 mg/kg, po after 1 hr. It counts as functional, organism-based. The arrangement: dose 3 mg/kg.

Chain of Translocator protein (P16257 whole entry, looked up): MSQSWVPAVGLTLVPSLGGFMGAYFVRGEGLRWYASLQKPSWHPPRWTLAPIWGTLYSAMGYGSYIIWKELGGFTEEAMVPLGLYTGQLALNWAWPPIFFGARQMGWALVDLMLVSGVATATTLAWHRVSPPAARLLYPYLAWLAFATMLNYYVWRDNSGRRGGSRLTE
Chain of CYP2C19 (P33261 whole entry): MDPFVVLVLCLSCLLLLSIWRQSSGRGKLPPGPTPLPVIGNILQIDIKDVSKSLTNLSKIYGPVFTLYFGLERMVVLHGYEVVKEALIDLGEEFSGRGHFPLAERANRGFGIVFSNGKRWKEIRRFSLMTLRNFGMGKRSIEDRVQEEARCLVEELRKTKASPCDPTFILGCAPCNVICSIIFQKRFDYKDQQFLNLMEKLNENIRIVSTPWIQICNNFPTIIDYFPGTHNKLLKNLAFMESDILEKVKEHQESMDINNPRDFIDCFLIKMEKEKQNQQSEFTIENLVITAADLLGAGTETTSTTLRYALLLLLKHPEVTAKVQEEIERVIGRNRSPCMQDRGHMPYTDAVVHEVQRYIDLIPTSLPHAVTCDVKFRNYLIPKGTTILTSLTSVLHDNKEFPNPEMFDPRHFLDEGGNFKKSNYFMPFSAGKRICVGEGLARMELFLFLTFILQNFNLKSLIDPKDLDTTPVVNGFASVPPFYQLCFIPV

What is called solubility is the dissolved amount per volume that the medium holds. Higher therefore signals a readily soluble substance. Turning to `CN(C(=O)Cn1c(=O)oc2ccc(-c3ccccc3)cc21)c1ccccc1`, in series [1], the concentration in solution (solubility) was 1 µg/mL (≈ 2.79 µM).

In series [2], `CN(C(=O)Cn1c(=O)oc2ccc(-c3cccnc3)cc21)c1ccccc1` had a solubility of 5 µg/mL (≈ 13.9 µM).

A word on the inhibition: it is the relative decrease from the control value, in per cent. What is called Ki is a dissociation constant, usually derived from enzyme kinetics or from competition with a known ligand. High values mean a looser hold on the target, low ones a stronger hold on the target. `COc1ccc(N(C)C(=O)Cn2c(=O)oc3ccc(-c4cccnc4)cc32)cc1`: the inhibition in the series listed under Rattus norvegicus [3] came out at 0%. On Translocator protein, this molecule came in with an inhibitory constant (Ki) of 19 nM. The remaining at 0.5 h, 1 µM in [4] turned out to be 9%.

Take `CCN(C(=O)Cn1c(=O)oc2ccc(-c3ccncc3)cc21)c1ccccc1`: the inhibition in the series filed under Rattus norvegicus [3] worked out at 5%. Besides, the solubility worked out at 2 µg/mL (≈ 5.36 µM) in series [2] and 860 µg/mL (≈ 2300 µM) in [1]. The inhibition constant (Ki) at Translocator protein turned out to be 3 nM. The remaining at 0.5 h, 1 µM in series [4] was determined as 24%. The inhibition at 1 µM on CYP2C19 amounted to 71%.

As to `CCN(C(=O)Cn1c(=O)oc2ccc(-c3cccnc3)cc21)c1ccccc1`, in the series filed under Rattus norvegicus [3], the inhibition stood at 21%. The same molecule returned an inhibitory constant (Ki) on Translocator protein of 4.4 nM. Also, in series [4], the remaining at 0.5 h, 1 µM came to 0%.

Take `CN(C(=O)Cn1c(=O)oc2ccc(-c3ccccc3)cc21)c1ccccn1`: the values for the solubility in series [2] and in series [1] were 1 µg/mL (≈ 2.78 µM) and 3 µg/mL (≈ 8.35 µM), respectively.

As to `COc1ccc(N(C)C(=O)Cn2c(=O)oc3ccc(-c4ccncc4)cc32)cc1`, the inhibition in the series filed under Rattus norvegicus [3] came to 2%. In addition, the figures for the solubility in series [2] and in [1] were < 1 µg/mL and 130 µg/mL (≈ 334 µM), respectively. This molecule returned an inhibition constant Ki on Translocator protein of 17 nM. For the same molecule, the remaining at 0.5 h, 1 µM in [4] came to 47%.

A word on the IC50: it is the midpoint of a concentration-inhibition curve. Lower therefore signals inhibition by little substance. With `CN(C(=O)Cn1c(=O)oc2ccc(-c3ccccc3)cc21)c1cccnc1`, the half-maximal inhibitory concentration (IC50) in series [5] is > 1000 nM. In addition, the solubility in [1] came to 180 µg/mL (≈ 501 µM).

`CN(C(=O)Cn1c(=O)oc2ccc(-c3ccncc3)cc21)c1ccc(OC(F)(F)F)cc1`: the inhibition constant Ki at Translocator protein turned out to be 23 nM.

Consider `CN(C(=O)Cn1c(=O)oc2ccc(-c3ccncc3)cc21)c1ccccc1`, for which the solubility in [2] is 1 µg/mL (≈ 2.78 µM); in [1], 730 µg/mL (≈ 2030 µM).

For the molecule `CN(C(=O)Cn1c(=O)oc2ccc(-c3ccc(OC(F)(F)F)cc3)cc21)c1cccnc1` [listing 1 of 2 here], the figures for the solubility in series [2], in series [6] and in series [1] were < 1 µg/mL, 20 µg/mL (≈ 45.1 µM) and 4 µg/mL (≈ 9.02 µM), respectively. In [5], this molecule gave a half-inhibitory concentration (IC50) of 700 nM. Further, the Ki at Translocator protein came to 4.9 nM. In series [4], the remaining at 0.5 h, 1 µM was 32%.

As for `CN(C(=O)Cn1c(=O)oc2ccc(-c3ccncc3)cc21)c1ccc(C(F)(F)F)cc1`, the inhibition in the series listed under Rattus norvegicus [3] was determined as 0%. Moreover, the solubility in series [2] was 3 µg/mL (≈ 7.02 µM); in series [1] it was > 1000 µg/mL. Also, at Translocator protein, the affinity, expressed as Ki, was 6.6 nM. The remaining at 0.5 h, 1 µM in [4] was 35%. Also, the inhibition at 1 µM against CYP2C19 was determined as 73%.

Turning to `CN(C(=O)Cn1c(=O)oc2ccc(-c3ccc(C(F)(F)F)cc3)cc21)c1cccnc1`, the inhibition in the series filed under Rattus norvegicus [3] was 6%. Further, the solubility in series [2] and in [1] was < 1 µg/mL in each case. In addition, the affinity on Translocator protein, expressed as Ki, was 9.8 nM. The remaining at 0.5 h, 1 µM in series [4] is 24%.

As for `CN(C(=O)Cn1c(=O)oc2ccc(-c3cccnc3)cc21)c1ccc(OC(F)(F)F)cc1`, the inhibition in the series filed under Rattus norvegicus [3] stood at 0%. Further, the IC50 in series [5] is > 1000 nM. For the same molecule, the Ki on Translocator protein worked out at 26 nM.

For `CN(C(=O)Cn1c(=O)oc2ccc(-c3ccc(OC(F)(F)F)cc3)cc21)c1cccnc1` [listing 2 of 2 here], the inhibition was found to be 0% in the series listed under Rattus norvegicus [3] and 108% in the series filed under Rattus norvegicus [7]. Moreover, the result in the series on Rattus norvegicus [8] was Active.

Regarding `CN(C(=O)Cn1c(=O)oc2ccc(-c3ccc(C(F)(F)F)cc3)cc21)c1ccccc1`, the solubility in [2] and in series [1] was < 1 µg/mL throughout.

For `CN(C(=O)Cn1c(=O)oc2ccc(-c3ccc(OC(F)(F)F)cc3)cc21)c1ccccc1`, the solubility in series [2] and in series [1] was < 1 µg/mL each time.
